Measured values taken from ChEMBL document CHEMBL3877322, “Design, synthesis, molecular modeling and anti-hyperglycemic evaluation of novel quinoxaline derivatives as potential PPARγ and SUR agonists” (Bioorg Med Chem, 2017).

Key:
Rattus norvegicus [1] = assay: Antihyperglycemic activity in Swiss albino rat model of streptozotocin-induced hyperglycemia assessed as reduction in blood glucose level at 0.36 mg/kg, po measured after 3 hrs by glucometer relative to control; type: functional; design: scale not given: the % may be the effect or the level left
Procedure, shortened: (§1)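 Adult male Swiss albino rats (200-300 g) acclimatized 24 h, then given streptozotocin 60.00 mg/kg i.p. in 0.90% sodium citrate buffer pH 4.50. Those with glucose >250.00 mg/dl at 72 h were used, six per group. Single oral dose; diabetic controls received 1% gum acacia vehicle. Tail blood glucose read by glucometer at 0 and 3 h; % reduction calculated.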

[2] = Agonist activity at SUR in Wistar rat islets of pancreas assessed as induction of glucose-stimulated insulin secretion preincubated for 1 hr followed by glucose addition measured after 30 mins by sandwich ELISA
Procedure, shortened: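 Islets from fed male-unspecified Wistar rats (200-250 g), pilocarpine-pretreated i.p., isolated by collagenase, then cultured overnight at 16 mmol/l glucose in CMRL-1066 with L-glutamine, gentamycin and 10% FCS at 37°C. Exposed 1 h to compound in DMSO (5, 10, 15, 20 uM), washed in Ringer HEPES, then 30 min at 37°C with 16.7 mmol/l glucose. Insulin measured by rat insulin sandwich ELISA (A450); EC50 reported.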

Rattus norvegicus [3] = assay: Antihyperglycemic activity in Swiss albino rat model of streptozotocin-induced hyperglycemia assessed as reduction in blood glucose level at 20 mg/kg, po measured after 3 hrs by glucometer relative to control; type: functional; design: scale not given: the % may be the effect or the level left; procedure, shortened: as §1
[4] = biological target: T1, Peroxisome proliferator-activated receptor gamma (Homo sapiens, UniProt P37231); assay: Displacement of fluormone-PPARgamma Green from recombinant human N-terminal GST-tagged PPARgamma-LBD by fluorescence polarization assay
T1 sequence (P37231 whole entry): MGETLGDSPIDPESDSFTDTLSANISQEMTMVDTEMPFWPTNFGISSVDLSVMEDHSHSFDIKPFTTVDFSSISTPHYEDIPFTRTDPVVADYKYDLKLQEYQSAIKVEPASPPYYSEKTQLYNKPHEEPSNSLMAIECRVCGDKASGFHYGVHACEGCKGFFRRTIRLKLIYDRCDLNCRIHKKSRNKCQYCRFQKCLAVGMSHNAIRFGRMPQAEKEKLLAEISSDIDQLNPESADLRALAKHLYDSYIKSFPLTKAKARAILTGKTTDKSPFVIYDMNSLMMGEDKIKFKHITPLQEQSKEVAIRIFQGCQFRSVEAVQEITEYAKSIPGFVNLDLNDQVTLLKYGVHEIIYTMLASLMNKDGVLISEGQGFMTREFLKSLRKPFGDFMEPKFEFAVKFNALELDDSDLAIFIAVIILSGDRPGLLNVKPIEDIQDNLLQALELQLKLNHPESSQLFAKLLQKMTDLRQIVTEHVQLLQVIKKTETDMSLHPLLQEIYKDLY

Structure (SMILES): CCC1=C(C)CN(C(=O)NCCc2ccc(S(=O)(=O)NC(=O)NC3CCC(C)CC3)cc2)C1=O (stereo unspecified)
- Activity (Rattus norvegicus [1]): 26.53%
- EC50 [2]: 0.73 to 4 µM

Structure (SMILES): Cc1nc2ccccc2n(CC(=O)Nc2ccc(S(=O)(=O)NC(=O)Nc3ccccc3)cc2)c1=O
- Activity (Rattus norvegicus [3]): 25.15%

Structure (SMILES): O=C(CN1CC(=O)Nc2ccccc21)Nc1ccc(S(=O)(=O)NC(=S)NC2CCCCC2)cc1
- Activity (Rattus norvegicus [3]): 13.08%

Structure (SMILES): Cc1nc2ccccc2n(CC(=O)Nc2ccc(S(=O)(=O)NC(=O)NC3CCCCC3)cc2)c1=O
- Activity (Rattus norvegicus [3]): 50.58%
- IC50 [4]: 0.482 µM
- EC50 [2]: 0.92 µM

Structure (SMILES): O=C(CN1CC(=O)Nc2ccccc21)Nc1ccc(S(=O)(=O)NC(=S)Nc2ccccc2)cc1
- Activity (Rattus norvegicus [3]): 2.88%

Structure (SMILES): O=C1CN(C(=O)CNc2ccc(S(=O)(=O)NC(=O)Nc3ccccc3)cc2)c2ccccc2N1
- Activity (Rattus norvegicus [3]): 22.01%

Structure (SMILES): Cc1nc2ccccc2n(CC(=O)Nc2ccc(S(=O)(=O)NC(=S)NC3CCCCC3)cc2)c1=O
- Activity (Rattus norvegicus [3]): 33.23%
- IC50 [4]: 0.35 µM
- EC50 [2]: 2.69 µM

Structure (SMILES): CCCCNC(=O)NS(=O)(=O)c1ccc(NCC(=O)N2CC(=O)Nc3ccccc32)cc1
- Activity (Rattus norvegicus [3]): 40.55%
- IC50 [4]: 1.32 µM
- EC50 [2]: 1.95 µM

Structure (SMILES): CCCCNC(=S)NS(=O)(=O)c1ccc(NC(=O)Cn2c(=O)c(C)nc3ccccc32)cc1
- Activity (Rattus norvegicus [3]): 43.84%
- IC50 [4]: 0.369 µM
- EC50 [2]: 2.82 µM

Structure (SMILES): O=C(CN1CC(=O)Nc2ccccc21)Nc1ccc(S(=O)(=O)NC(=O)NC2CCCCC2)cc1
- Activity (Rattus norvegicus [3]): 39.81%
- IC50 [4]: 1.15 µM
- EC50 [2]: 1.54 µM

Structure (SMILES): O=C(CN1CC(=O)Nc2ccccc21)Nc1ccc(S(=O)(=O)NC(=O)Nc2ccccc2)cc1
- Activity (Rattus norvegicus [3]): 21.89%

Structure (SMILES): CCCCNC(=O)NS(=O)(=O)c1ccc(NC(=O)Cn2c(=O)c(C)nc3ccccc32)cc1
- Activity (Rattus norvegicus [3]): 40.55%
- IC50 [4]: 0.491 µM
- EC50 [2]: 0.98 µM

Structure (SMILES): CCCCNC(=S)NS(=O)(=O)c1ccc(NC(=O)CN2CC(=O)Nc3ccccc32)cc1
- Activity (Rattus norvegicus [3]): 30.75%

Structure (SMILES): O=C1CN(C(=O)CNc2ccc(S(=O)(=O)NC(=O)NC3CCCCC3)cc2)c2ccccc2N1
- Activity (Rattus norvegicus [3]): 49.62%
- IC50 [4]: 1.14 µM
- EC50 [2]: 1.89 µM

Structure (SMILES): Cc1nc2ccccc2n(CC(=O)Nc2ccc(S(=O)(=O)NC(=S)Nc3ccccc3)cc2)c1=O
- Activity (Rattus norvegicus [3]): 20.54%

Structure (SMILES): CCCCNC(=O)NS(=O)(=O)c1ccc(NC(=O)CN2CC(=O)Nc3ccccc32)cc1
- Activity (Rattus norvegicus [3]): 45.1%
- IC50 [4]: 1.29 µM
- EC50 [2]: 1.69 µM

Structure (SMILES): Cc1ccc(NC(=S)NS(=O)(=O)c2ccc(CCNS(=O)(=O)c3ccccc3)cc2)cc1
- EC50 [2]: 100 µM

Structure (SMILES): COc1ccc(NC(=S)NS(=O)(=O)c2ccc(CCNS(=O)(=O)c3ccccc3)cc2)cc1
- EC50 [2]: 1000 µM

Structure (SMILES): O=S(=O)(NCCc1ccc(S(=O)(=O)NC(=S)Nc2ccc(Cl)cc2)cc1)c1ccc(Cl)cc1
- EC50 [2]: 33.3 µM

Structure (SMILES): COc1ccc(NC(=S)NS(=O)(=O)c2ccc(CCNS(=O)(=O)c3ccc(Cl)cc3)cc2)cc1
- EC50 [2]: 33.3 µM

Structure (SMILES): O=C(NC1CCCCC1)NS(=O)(=O)c1ccc(CCNS(=O)(=O)c2ccccc2)cc1
- EC50 [2]: 12.5 µM

Structure (SMILES): CC1CCC(NC(=O)NS(=O)(=O)c2ccc(CCNS(=O)(=O)c3ccc(Cl)cc3)cc2)CC1 (stereo unspecified)
- EC50 [2]: 2.04 µM

Structure (SMILES): CC1CCC(NC(=O)NS(=O)(=O)c2ccc(CCNS(=O)(=O)c3ccc(Br)cc3)cc2)CC1 (stereo unspecified)
- EC50 [2]: 1.6 µM

Structure (SMILES): CC1CCC(NC(=O)NS(=O)(=O)c2ccc(CCNS(=O)(=O)c3ccccc3)cc2)CC1 (stereo unspecified)
- EC50 [2]: 3.4 µM

Structure (SMILES): O=C(NC1CCCCC1)NS(=O)(=O)c1ccc(CCNS(=O)(=O)c2ccc(Cl)cc2)cc1
- EC50 [2]: 3.1 µM

Structure (SMILES): O=C(NC1CCCCC1)NS(=O)(=O)c1ccc(CCNS(=O)(=O)c2ccc(Br)cc2)cc1
- EC50 [2]: 2.4 µM

Structure (SMILES): CC(=O)Nc1ccc(S(=O)(=O)NCCc2ccc(S(=O)(=O)NC(=O)NC3CCC(C)CC3)cc2)cc1C (stereo unspecified)
- EC50 [2]: 7.14 µM

Structure (SMILES): CC(=O)Nc1ccc(S(=O)(=O)NCCc2ccc(S(=O)(=O)NC(=O)NC3CCC(C)CC3)cc2)cc1 (stereo unspecified)
- EC50 [2]: 20 µM

Structure (SMILES): O=S(=O)(NCCc1ccc(S(=O)(=O)NC(=S)Nc2ccc(Cl)cc2)cc1)c1ccccc1
- EC50 [2]: 33.3 µM
